# ChEMBL document CHEMBL4007422 (J Med Chem, 2017)
# Active and inactive are the calls of the source. No cut-off for these calls is given here.
# How the values were obtained:
# [1] = AUC (0 to t) in Wistar rat at 10 mg/kg, po by LC-MS/MS analysis; assay type: ADME, organism-based; conditions: Wistar, in vivo
# Homo sapiens = assay: Toxicity in healthy elderly male human subjects administered as multiple ascending dose for 14 days; conditions: 336 h
# Rattus norvegicus [2] = assay: Toxicity in Wistar rat assessed as induction of cholinergic side effects at 1 and 3 mg/kg, po in presence of 1 mg/kg of donepezil and memantine administered sc 30 mins post compound treatment measured after 4 hrs by LC-MS/MS based microdialysis method relative to control; assay type: organism-based; conditions: in vivo
# Outline: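 The probe (4 mm membrane) was inserted 16 h before the study and perfused with aCSF (pH 7.2) at 1.5 μL/min, with 2 h stabilization. Five 20-min basal samples were taken before oral compound. Donepezil and memantine (1 mg/kg s.c. each) were given 30 min later. Dialysates were collected for 4 h and acetylcholine measured by LC-MS/MS as % of basal. Comparison was against donepezil+memantine by two-way ANOVA.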
# [3] = AUC (0 to t) in Beagle dog at 10 mg/kg, po; assay type: ADME, organism-based, Canis lupus familiaris; conditions: in vivo
# [4] = Solubility of the compound in water; assay type: physicochemical; conditions: buffer
# Cytochrome P450 3A4 [5] = biological target: T1, Cytochrome P450 3A4 (Homo sapiens, UniProt P08684); assay: Inhibition of CYP3A4 in human liver microsomes using testosterone as substrate in presence of NADPH by LC-MS/MS analysis; assay type: ADME
# Outline: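 CYP3A4 inhibition in human liver microsomes using testosterone hydroxylation as the probe reaction; IC50 determined.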
# Cytochrome P450 3A4 [6] = biological target: T1, Cytochrome P450 3A4; assay: Induction of CYP3A4 activity in human hepatocytes at 0.01 to 1 uM preincubated for 3 days followed by substrate addition measured after 30 mins; assay type: ADME, cell-based; conditions: 0.5 h
# Outline: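 Plateable human hepatocytes exposed to 0.01, 0.1 and 1.0 μM. CYP1A2, CYP2B6 and CYP3A4 induction read as both mRNA expression and enzyme activity.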
# [7] = biological target: 5-hydroxytryptamine receptor 7 (Rattus norvegicus) (UniProt P32305); assay: Binding affinity to recombinant rat 5-HT7 receptor expressed in CHOK1 cells assessed as inhibition of 5-HT stimulated cAMP accumulation after 4 hrs by luciferase reporter gene assay; assay type: cell-based
# Salmonella typhimurium [8] = assay: Mutagenicity in Salmonella typhimurium TA100 in presence of metabolic activation; assay type: toxicity; conditions: salmonella enterica subsp. enterica serovar typhimurium
# [9] = biological target: Alpha-2C adrenergic receptor (Homo sapiens, UniProt P18825); assay: Inhibition of recombinant human adrenergic alpha 2C receptor expressed in CHO cells assessed as inhibition of 5-HT stimulated cAMP accumulation after 4 hrs by luciferase reporter gene assay; assay type: functional, cell-based
# [10] = Oral bioavailability in Wistar rat at 10 mg/kg by LC-MS/MS analysis; assay type: ADME, organism-based; conditions: Wistar, in vivo
# Rattus norvegicus [11] = assay: Cognitive enhancing effect in contextual fear conditioning rat model assessed as reversal of scopolamine-induced emotional memory deficits at 1 to 10 mg/kg, po administered for 1 hr followed by scopolamine challenge for 120 mins; assay type: functional, organism-based
# [12] = biological target: Voltage-gated inwardly rectifying potassium channel KCNH2 (Homo sapiens, UniProt Q12809); assay: Inhibition of astemizole binding to human ERG
# Outline: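 hERG channel binding assessed as displacement in an astemizole binding assay.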
# [13] = Apparent volume of distribution in Wistar rat at 10 mg/kg, iv by LC-MS/MS analysis; assay type: ADME, organism-based; conditions: in vivo, read-out: Vz
# Cytochrome P450 2A6 = Cytochrome P450 2A6 (Homo sapiens, UniProt P11509); assay: Inhibition of CYP2A6 in human liver microsomes in presence of NADPH by LC-MS/MS analysis; assay type: ADME
# Outline: (§1)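 Pooled human liver microsomes. IC50 determined from isoform-specific marker activities for CYP1A2, 2A6, 2B6, 2C8, 2C9, 2C19 (mephenytoin hydroxylation) and 2E1.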
# Salmonella typhimurium [14] = assay: Mutagenicity in Salmonella typhimurium TA98 in presence of metabolic activation; assay type: toxicity; conditions: salmonella enterica subsp. enterica serovar typhimurium
# Salmonella typhimurium [15] = assay: Mutagenicity in Salmonella typhimurium TA1535 in absence of metabolic activation; assay type: toxicity; conditions: salmonella enterica subsp. enterica serovar typhimurium
# Rattus norvegicus [16] = assay: Increase in acetylcholine level in Wistar rat ventral hippocampus at 1 mg/kg, po after 6 hrs by LC-MS/MS based microdialysis method; assay type: functional, organism-based
# Outline: (§2)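 Male Wistar rats (240−300 g) fitted under isoflurane with a ventral hippocampal guide cannula (AP −5.2, ML +5.0, DV −3.8 mm from bregma). Probe (4 mm membrane) inserted 16 h before study. Perfusion with aCSF pH 7.2 at 1.5 μL/min, 2 h stabilization, five basal 20-min samples. Test agent given p.o.; donepezil and memantine (1 mg/kg s.c. each) given 30 min later in combination arms. Dialysates collected 6 h (4 h for combination), acetylcholine measured by LC-MS/MS, expressed as % of mean basal.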
# Rattus norvegicus [17] = assay: Effect on basal level of acetylcholine in Wistar rat ventral hippocampus at 1 to 3 mg/kg, po after 6 hrs by LC-MS/MS based microdialysis method; assay type: ADME, organism-based; conditions: in vivo; outline: as §2
# [18] = biological target: T2, 5-hydroxytryptamine receptor 1A (Homo sapiens) (UniProt P08908); assay: Displacement of [3H]-8-OH-DPAT from recombinant human 5-HT1A receptor expressed in HEK293 EBNA cell membranes after 120 mins by microbeta scintillation counting analysis
# T2 sequence (whole entry): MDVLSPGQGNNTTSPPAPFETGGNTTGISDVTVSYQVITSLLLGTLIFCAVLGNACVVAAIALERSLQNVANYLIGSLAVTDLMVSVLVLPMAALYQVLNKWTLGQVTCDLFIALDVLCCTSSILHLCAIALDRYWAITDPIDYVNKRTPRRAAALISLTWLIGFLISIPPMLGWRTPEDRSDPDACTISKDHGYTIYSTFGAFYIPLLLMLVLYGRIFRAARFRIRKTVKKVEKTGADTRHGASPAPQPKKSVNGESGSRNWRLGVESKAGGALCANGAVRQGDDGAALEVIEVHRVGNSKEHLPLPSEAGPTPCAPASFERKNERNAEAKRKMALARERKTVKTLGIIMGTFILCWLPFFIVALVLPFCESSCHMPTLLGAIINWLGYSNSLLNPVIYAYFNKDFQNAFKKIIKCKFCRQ
# [19] = Clearance in Wistar rat at 10 mg/kg, iv by LC-MS/MS analysis; assay type: ADME, organism-based; conditions: in vivo
# Rattus norvegicus [20] = assay: Increase in acetylcholine level in Wistar rat ventral hippocampus at 3 mg/kg, po after 6 hrs by LC-MS/MS based microdialysis method; assay type: functional, organism-based; outline: as §2
# [21] = Cmax in Wistar rat at 10 mg/kg, po by LC-MS/MS analysis; assay type: ADME, organism-based; parameters: dose 10 mg/kg, route oral; conditions: in vivo
# Salmonella typhimurium [22] = assay: Mutagenicity in Salmonella typhimurium TA1537 in absence of metabolic activation; assay type: toxicity; conditions: salmonella enterica subsp. enterica serovar typhimurium
# Cytochrome P450 2C8 = Cytochrome P450 2C8 (Homo sapiens, UniProt P10632); assay: Inhibition of CYP2C8 in human liver microsomes in presence of NADPH by LC-MS/MS analysis; assay type: ADME; outline: as §1
# Cytochrome P450 2C19 = Cytochrome P450 2C19 (Homo sapiens, UniProt P33261); assay: Inhibition of CYP2C19 in human liver microsomes using mephenytoin as substrate in presence of NADPH by LC-MS/MS analysis; assay type: ADME; outline: as §1
# [23] = Apparent permeability of the compound in human Caco2 cells at 10 uM measured up to 120 mins by LC-MS/MS analysis; assay type: ADME, cell-based; conditions: Caco-2
# Outline: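 Permeability in Caco-2 intestinal epithelial monolayers, measured apical-to-basolateral and basolateral-to-apical; efflux ratio taken as Papp(B-A)/Papp(A-B).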
# T1 sequence (P08684 whole entry): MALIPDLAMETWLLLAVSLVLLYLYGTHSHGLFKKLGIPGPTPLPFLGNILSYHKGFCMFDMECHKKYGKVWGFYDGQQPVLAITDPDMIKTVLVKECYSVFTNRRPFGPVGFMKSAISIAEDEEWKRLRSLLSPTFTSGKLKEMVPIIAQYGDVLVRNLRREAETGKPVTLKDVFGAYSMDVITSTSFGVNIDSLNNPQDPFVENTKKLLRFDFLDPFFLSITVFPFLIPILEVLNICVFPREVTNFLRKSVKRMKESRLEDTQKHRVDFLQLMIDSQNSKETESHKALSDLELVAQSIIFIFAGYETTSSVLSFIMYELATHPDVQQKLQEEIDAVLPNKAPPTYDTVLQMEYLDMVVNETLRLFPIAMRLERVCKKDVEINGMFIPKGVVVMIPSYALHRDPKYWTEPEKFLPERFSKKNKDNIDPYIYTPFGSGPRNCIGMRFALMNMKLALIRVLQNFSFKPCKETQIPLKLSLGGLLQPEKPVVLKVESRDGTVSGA
# Sequence of Cytochrome P450 2C19 (P33261 whole entry): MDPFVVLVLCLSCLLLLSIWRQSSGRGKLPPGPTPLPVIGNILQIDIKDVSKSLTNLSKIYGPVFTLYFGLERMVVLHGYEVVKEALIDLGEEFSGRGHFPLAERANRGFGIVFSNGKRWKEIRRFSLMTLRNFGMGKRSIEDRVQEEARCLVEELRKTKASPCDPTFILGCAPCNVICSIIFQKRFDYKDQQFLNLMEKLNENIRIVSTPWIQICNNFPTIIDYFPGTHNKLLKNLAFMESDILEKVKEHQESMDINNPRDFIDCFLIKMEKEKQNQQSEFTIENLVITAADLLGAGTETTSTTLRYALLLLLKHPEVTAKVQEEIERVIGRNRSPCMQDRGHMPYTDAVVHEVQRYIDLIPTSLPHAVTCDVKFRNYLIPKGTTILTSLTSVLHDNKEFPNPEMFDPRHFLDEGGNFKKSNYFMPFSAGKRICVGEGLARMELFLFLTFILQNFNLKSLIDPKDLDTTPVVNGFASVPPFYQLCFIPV
# Sequence of Voltage-gated inwardly rectifying potassium channel KCNH2 (Q12809 whole entry): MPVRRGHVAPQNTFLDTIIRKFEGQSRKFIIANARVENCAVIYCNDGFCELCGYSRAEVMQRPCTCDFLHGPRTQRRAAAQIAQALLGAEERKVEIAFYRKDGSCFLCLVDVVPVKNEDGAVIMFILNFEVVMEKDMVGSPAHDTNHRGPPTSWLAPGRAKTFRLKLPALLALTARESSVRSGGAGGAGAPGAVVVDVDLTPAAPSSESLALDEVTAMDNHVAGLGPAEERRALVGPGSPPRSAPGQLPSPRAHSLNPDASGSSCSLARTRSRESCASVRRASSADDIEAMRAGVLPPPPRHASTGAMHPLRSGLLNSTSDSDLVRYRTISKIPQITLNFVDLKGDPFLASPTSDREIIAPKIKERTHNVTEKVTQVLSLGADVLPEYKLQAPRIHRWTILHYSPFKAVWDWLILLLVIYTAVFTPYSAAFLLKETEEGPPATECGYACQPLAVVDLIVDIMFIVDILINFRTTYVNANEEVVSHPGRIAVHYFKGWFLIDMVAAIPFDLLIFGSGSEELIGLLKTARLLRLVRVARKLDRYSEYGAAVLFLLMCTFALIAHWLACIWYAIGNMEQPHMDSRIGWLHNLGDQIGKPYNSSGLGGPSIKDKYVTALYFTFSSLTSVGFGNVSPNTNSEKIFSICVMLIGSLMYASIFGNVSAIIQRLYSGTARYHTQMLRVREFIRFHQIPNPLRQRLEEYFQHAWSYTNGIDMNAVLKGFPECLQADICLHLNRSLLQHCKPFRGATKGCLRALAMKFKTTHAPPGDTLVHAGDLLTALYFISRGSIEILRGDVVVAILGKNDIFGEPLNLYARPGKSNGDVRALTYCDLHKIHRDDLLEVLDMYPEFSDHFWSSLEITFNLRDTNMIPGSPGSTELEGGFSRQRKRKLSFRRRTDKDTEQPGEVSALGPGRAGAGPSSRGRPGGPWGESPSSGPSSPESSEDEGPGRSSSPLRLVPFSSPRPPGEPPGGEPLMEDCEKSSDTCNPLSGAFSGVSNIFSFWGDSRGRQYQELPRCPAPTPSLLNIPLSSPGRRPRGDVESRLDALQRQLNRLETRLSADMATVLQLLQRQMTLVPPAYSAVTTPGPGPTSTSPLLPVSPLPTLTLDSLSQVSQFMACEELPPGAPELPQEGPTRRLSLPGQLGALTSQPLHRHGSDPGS
# Sequence of Cytochrome P450 2A6 (P11509 whole entry, canonical isoform): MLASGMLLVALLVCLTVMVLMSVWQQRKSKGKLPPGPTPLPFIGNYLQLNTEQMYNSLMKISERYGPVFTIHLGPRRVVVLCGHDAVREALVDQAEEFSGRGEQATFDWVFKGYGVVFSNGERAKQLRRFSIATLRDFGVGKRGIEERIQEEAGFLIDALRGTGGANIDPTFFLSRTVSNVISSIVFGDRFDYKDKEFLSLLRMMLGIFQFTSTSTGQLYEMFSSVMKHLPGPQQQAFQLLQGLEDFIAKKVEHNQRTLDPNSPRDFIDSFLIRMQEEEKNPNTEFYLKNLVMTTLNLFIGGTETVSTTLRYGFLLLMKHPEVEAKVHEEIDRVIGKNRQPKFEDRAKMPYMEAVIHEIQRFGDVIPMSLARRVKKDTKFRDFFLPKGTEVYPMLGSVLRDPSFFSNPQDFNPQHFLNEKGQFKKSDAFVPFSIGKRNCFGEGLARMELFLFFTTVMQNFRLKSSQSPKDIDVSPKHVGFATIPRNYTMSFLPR
# Sequence of Alpha-2C adrenergic receptor (P18825 whole entry): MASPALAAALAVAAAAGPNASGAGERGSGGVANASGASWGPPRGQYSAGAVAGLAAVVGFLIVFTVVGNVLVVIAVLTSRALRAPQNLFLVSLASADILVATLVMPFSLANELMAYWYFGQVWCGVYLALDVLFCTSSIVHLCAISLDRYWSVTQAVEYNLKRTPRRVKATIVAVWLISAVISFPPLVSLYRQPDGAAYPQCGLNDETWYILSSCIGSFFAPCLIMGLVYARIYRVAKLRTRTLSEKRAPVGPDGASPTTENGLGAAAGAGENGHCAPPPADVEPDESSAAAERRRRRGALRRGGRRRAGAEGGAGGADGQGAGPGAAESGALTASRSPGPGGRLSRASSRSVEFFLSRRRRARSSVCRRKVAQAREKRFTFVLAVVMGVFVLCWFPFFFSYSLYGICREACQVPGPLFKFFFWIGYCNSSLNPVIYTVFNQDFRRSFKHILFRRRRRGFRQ
# Sequence of 5-hydroxytryptamine receptor 7 (Rattus norvegicus) (P32305 whole entry): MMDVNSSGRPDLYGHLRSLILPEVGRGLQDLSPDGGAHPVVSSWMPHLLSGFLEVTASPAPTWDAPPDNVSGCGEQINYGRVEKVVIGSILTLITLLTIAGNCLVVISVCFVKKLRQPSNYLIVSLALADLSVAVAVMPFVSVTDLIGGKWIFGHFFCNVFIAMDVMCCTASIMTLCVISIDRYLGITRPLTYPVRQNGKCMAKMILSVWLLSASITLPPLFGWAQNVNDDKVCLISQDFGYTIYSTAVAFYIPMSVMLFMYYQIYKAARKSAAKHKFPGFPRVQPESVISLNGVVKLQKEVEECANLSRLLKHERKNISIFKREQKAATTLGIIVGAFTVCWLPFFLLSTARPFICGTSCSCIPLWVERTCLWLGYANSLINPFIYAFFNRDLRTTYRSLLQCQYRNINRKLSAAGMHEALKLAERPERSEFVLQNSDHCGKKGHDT
# Sequence of Cytochrome P450 2C8 (P10632 whole entry): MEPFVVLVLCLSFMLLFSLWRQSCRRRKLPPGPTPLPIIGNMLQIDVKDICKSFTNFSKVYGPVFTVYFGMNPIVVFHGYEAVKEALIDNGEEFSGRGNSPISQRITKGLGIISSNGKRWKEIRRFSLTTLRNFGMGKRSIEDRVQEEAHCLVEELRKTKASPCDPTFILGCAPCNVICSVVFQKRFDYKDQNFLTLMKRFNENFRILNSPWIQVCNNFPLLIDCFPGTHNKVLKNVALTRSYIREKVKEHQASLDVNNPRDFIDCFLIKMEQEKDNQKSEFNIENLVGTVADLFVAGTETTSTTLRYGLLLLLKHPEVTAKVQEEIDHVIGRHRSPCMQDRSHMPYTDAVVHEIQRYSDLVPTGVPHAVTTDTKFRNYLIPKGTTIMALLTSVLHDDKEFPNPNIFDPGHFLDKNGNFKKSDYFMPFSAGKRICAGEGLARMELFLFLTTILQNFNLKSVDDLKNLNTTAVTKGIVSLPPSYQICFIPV
compound,measurement,setting,value
COc1ccc2c(c1)c(CN1CCN(C)CC1)cn2S(=O)(=O)c1ccccc1Br.CS(=O)(=O)O.O,AUC(0-t),[1],784 ng·h/mL
same,Activity,Homo sapiens,Non-Toxic
same,Activity,Rattus norvegicus [2],Non-Toxic
same,AUC(0-t),[3],1360 ng·h/mL
same,solubility,[4],1200 mg/mL
same,IC50,Cytochrome P450 3A4 [5],2640 nM
same,Activity,Cytochrome P450 3A4 [6],Not Active
same,Activity,[7],inactive
same,Activity,Salmonella typhimurium [8],Non-Toxic
same,Kb,[9],619 nM
same,bioavailability,[10],24.9%
same,Activity,Rattus norvegicus [11],Active
same,inhibition (INH),[12],Not Active
same,Vd,[13],4.41 L/kg
same,IC50,Cytochrome P450 2A6,> 10 µM
same,Activity,Salmonella typhimurium [14],Non-Toxic
same,Activity,Salmonella typhimurium [15],Non-Toxic
same,Activity,Rattus norvegicus [16],inactive
same,Activity,Rattus norvegicus [17],Non-Toxic
same,Activity,[18],inactive
same,clearance,[19],53 mL/min/kg
same,Activity,Rattus norvegicus [20],Active
same,Cmax,[21],272 ng/mL
same,Activity,Salmonella typhimurium [22],Non-Toxic
same,IC50,Cytochrome P450 2C8,> 10 µM
same,IC50,Cytochrome P450 2C19,5.7 µM
same,"Papp at 2 h, 10 µM",[23],19.6 ×10⁻⁶ cm/s
